HTR1E agonist: 5-HT1E receptor agonists, primary screen, cell-based, HTS | 5-hydroxytryptamine receptor 1E (Homo sapiens), P28566 | CHO 5-HT1E Ga15 NFAT-bla reporter, FRET; 0% DMSO wells, 100% control agonist wells | activation, % at 6 µM | actives 0.69% (n = 65,000) | AID 574, 2007;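 active = activation above a set limit, the screen-wide mean activation plus 3 SD, cut at about 8.5% in these data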;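 also: 100% = positive control agonist at 1 µM giving full maximal response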
Target sequence (P28566 whole entry, looked up): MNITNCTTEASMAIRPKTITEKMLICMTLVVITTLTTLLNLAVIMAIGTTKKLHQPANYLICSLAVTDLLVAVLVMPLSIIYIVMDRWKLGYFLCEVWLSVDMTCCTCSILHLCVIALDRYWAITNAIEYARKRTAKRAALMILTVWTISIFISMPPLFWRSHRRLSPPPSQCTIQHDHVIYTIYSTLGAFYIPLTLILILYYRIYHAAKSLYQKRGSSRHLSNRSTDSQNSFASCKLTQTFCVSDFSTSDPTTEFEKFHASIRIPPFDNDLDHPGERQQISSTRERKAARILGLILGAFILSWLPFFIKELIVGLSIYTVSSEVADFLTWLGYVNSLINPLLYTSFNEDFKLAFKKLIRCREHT
5HT1a ag: human 5-HT1a receptor agonists, primary screen, cell-based, CHO, Ga15 NFAT-bla reporter. actives 0.56% (n = 65,000). activation, % at 10 µM. 5-hydroxytryptamine receptor 1A (Homo sapiens), P08908. AID 567, 2006. CHO 5-HT1a Ga15 NFAT-bla reporter, FRET ratio; 0% basal, 100% maximal reference agonist;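 active = activation above the screen-wide mean activation plus 3 SD, cut at about 19% in these data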;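 also: 0% = DMSO wells and 100% = 5-CT at EC100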
S1P3 agonist: human S1P3 receptor agonists, primary screen, cell-based, primary and confirmation, NFAT-BLA reporter; S1P3 NFAT-BLA reporter cells, agonism, FRET ratio; relative to 1 µM S1P, basal subtracted; activation, % at 4.5 µM; actives 0.1% (n = 60,000); AID 373, 2006;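 active = activation above the screen-wide mean plus 3 SD, cut at about 4.5% in these data, passing the limit was not always enough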
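Assay system: stable CHO line with human S1P3, Gα16, NFAT-BLA reporter; Detection: FRET β-lactamase substrate fluorescence, excitation 405 nm, 460/535 nm emission ratio, background-subtracted; Read-out: percent activation versus median 1 µM S1P response, basal-subtracted, per plate; Incubation: cells plated overnight, compound 4 h 37 °C, substrate 2 h RT.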
HTR1E antagonist: 5-HT1E receptor antagonists, primary screen, cell-based, HTS. CHO 5-HT1E Ga15 NFAT-bla reporter, FRET, antagonist. inhibition, % at 6 µM. actives 0.99% (n = 65,000). AID 571, 2007;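 active = inhibition above a set limit, the mean inhibition across every tested compound plus 3 SD, cut at about 29% in these data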;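 also: signal is the 460 over 535 nm emission ratio of beta-lactamase substrate; 0% = agonist plus DMSO wells and 100% = wells without agonist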
S1P1 ag-PAM: S1P1 agonists and agonism potentiators, primary screen, cell-based, primary and confirmation screens, CRE-bla reporter; Sphingosine 1-phosphate receptor 1 (Homo sapiens), P21453; S1P1 CRE-bla cells, forskolin, beta-lactamase FRET, potentiator mode; S1P1 agonist co-added at EC20, 2 nM; 100% = saturating reference agonist, 0% = basal; activation, % at 9.5 µM; actives 0.57% (n = 56,000); AID 449, 2006;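 active = activation above a cutoff set at the mean activation of all tested compounds plus 3 SD, cut at about 54% in these data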;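 also: forskolin at 4 µM as EC80 and the EC20 agonist is SEW2871; 100% = SEW2871 at its EC100 plus forskolin at EC80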
5HT1a antag: human 5-HT1a receptor antagonists, primary screen, cell-based, CHO, Ga15 NFAT-bla reporter; 5-hydroxytryptamine receptor 1A (Homo sapiens), P08908; CHO 5-HT1a Ga15 NFAT-bla reporter, antagonist mode; inhibition, % at 10 µM; actives 0.68% (n = 62,000); AID 612, 2007;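 active = inhibition above the mean of all tested compounds plus 3 SD, cut at about 43% in these data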;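 also: receptor stimulated by 5-CT agonist at 100 nM near EC80; beta-lactamase reporter measured by ratiometric fluorescence of a cleavable substrate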
Active calls of the source: *; / = no result given. This is a sample that favours compounds with a hit; in the whole collection about 3% have one here.

SMILES	HTR1E agonist	5HT1a ag	S1P3 agonist	HTR1E antagonist	S1P1 ag-PAM	5HT1a antag
COc1cccc(C2C(C(=O)OCc3ccccc3)=C(C)Nc3ncnn32)c1OC (stereo not given)	0	2	-1	1	-7	8
CC1(C)C(C=C(Cl)Cl)C1C(=O)N1CCN(c2ccccc2)CC1 (stereo not given)	0	0	0	0	-10	8
Cc1cccc(Nc2nc(-c3ccccn3)cs2)n1	0	-1	-1	36*	51	45*
COC(=O)c1ccc(C2CC(=O)Nc3cc(OC)c(OC)c(OC)c32)cc1 (stereo not given)	0	0	0	-6	/	0
COc1cc2c(cc1OC)-c1cc(NC3CCCCC3)nc(=O)n1CC2	2	2	2	36*	-62	9
O=C(c1cnn(-c2ccccc2)c1-n1cccc1)N1CCN(C2CCCCC2)CC1	1	-4	-1	-1	12	5
CCOC(=O)N1CCN(C(=O)CSc2nnc(C3COc4ccccc4O3)o2)CC1 (stereo not given)	0	78*	0	8	9	-12
Cc1cc(C)c(NC(=O)c2cc3c(nc4sccn43)s2)c(C)c1	0	0	1	29*	0	23
Cc1nn(Cc2ccc(Cl)c(Cl)c2)c(C)c1NC(=O)c1cc(-c2ccco2)on1	0	6	-1	23	96*	38
CCCCc1ccc(Nc2nc(CCC)cc(=O)[nH]2)cc1	0	-2	-2	6	7	45*
Nc1nnc(-c2ccccc2)c(-c2ccccc2)n1	1	-1	0	5	-46	-10
CCOc1cccc(NC(=O)c2ccc(S(=O)(=O)N3CCCC3)cc2)c1	1	0	-1	18	4	-1
C=CCN=C(NC#N)SCc1ccccc1Cl	1	-1	-1	2	5	11
O=C(C1CCC1)N1CCc2cc(S(=O)(=O)Nc3ccc4c(c3)OCCO4)ccc21	0	-4	-1	9	115*	9
O=C(NC(=O)N1CCN(c2cccc(Cl)c2)CC1)c1ccccc1	14*	3	-1	8	21	12
CCCCOc1ccccc1NC(=O)Cn1c(-c2nonc2N)nc2ccccc21	3	-3	-1	71*	29	62*
CC(C)c1nnc(NC(=O)CCS(=O)(=O)c2nc(-c3cccs3)cc(C(F)(F)F)n2)s1	0	-1	-1	14	18	36
COC(=O)c1cc2ccsc2n1CC(=O)Nc1cc(Cl)ccc1OC	-1	-2	-1	7	31	52*
OC(CNCc1ccco1)COc1ccccc1 (stereo not given)	-1	-3	-1	-10	-19	10
COc1ccc(CC(C)N2CCN(Cc3ccccc3)CC2)c(OC)c1 (stereo not given)	-1	-1	-2	5	-1	92*
CCOC(=O)C1=C(C)NC(=O)NC1c1ccc2c(c1)OCCO2 (stereo not given)	0	-4	0	-3	9	8
Cc1cc(C)nc(-n2nc(C)c(Sc3ccc(F)cc3)c2N)n1	0	11	60*	-1	-74	-12
Cc1ccc(-c2csc(N3CCC(NS(=O)(=O)c4ccc5c(c4)OCCO5)CC3)n2)cc1	6	3	-1	-1	107*	19
COCCn1c(COc2cccc(OC)c2)nnc1SCC(=O)N1CCOCC1	19*	1	0	1	2	4
COc1ccc(C(=O)N2CCN(c3cccc(Cl)c3)CC2)c(OC)c1	1	0	-1	12	/	20
COc1ccccc1N1CCN(c2ccc(-c3ccccc3)nn2)CC1	0	-1	/	51*	/	38
